pKd: −log10 of the molar value. Activity calls are given as the source filed them. The rule behind the calls is not given here.
Legend:
Rattus norvegicus [1] = assay: Antihyperglycemic activity in fasted hyperglycemic Wistar rat assessed as serum glucose level at 10 mg/kg, po measured 30 mins post dose by oral glucose tolerance test (reference value: 190.15 +/- 1.77 mg/dL); type: functional
Summary of the method: (§1)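 Rats fasted at least 16 h (water free) were given glucose 4 g/kg by oral gavage; test compounds 10 mg/kg were gavaged in 0.3% Tween 80. Tail-vein blood was taken before dosing and at 15, 30, 60 and 180 min, then centrifuged. Serum glucose was measured by the glucose oxidase method. Six determinations per group, mean ± S.E.M.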

Rattus norvegicus [2] = assay: Antihyperglycemic activity in fasted hyperglycemic Wistar rat assessed as serum glucose level at 10 mg/kg, po measured 15 mins post dose by oral glucose tolerance test (reference value: 177.46 +/- 5.95 mg/dL); type: functional; summary of the method: as §1
Rattus norvegicus [3] = assay: Antihyperglycemic activity in fasted hyperglycemic Wistar rat assessed as serum glucose level at 10 mg/kg, po measured 60 mins post dose by oral glucose tolerance test (reference value: 182.55 +/- 6.95 mg/dL); type: functional; summary of the method: as §1
Rattus norvegicus [4] = assay: Antihyperglycemic activity in fasted hyperglycemic Wistar rat assessed as serum glucose level at 10 mg/kg, po measured 180 mins post dose by oral glucose tolerance test (reference value: 141.15 +/- 4.47 mg/dL); type: functional; summary of the method: as §1
Rattus norvegicus [5] = assay: Effect on glycogen content in liver of fasted hyperglycemic Wistar rat assessed per gram of tissue at 10 mg/kg, po measured 3 hrs post dose (reference value: 14.6 +/- 1.27 mg/g of tissue); type: functional
Rattus norvegicus [6] = assay: Effect on glycogen content in skeletal muscle of fasted hyperglycemic Wistar rat assessed per gram of tissue at 10 mg/kg, po measured 3 hrs post dose (reference value: 8.6 +/- 1 mg/g of tissue); type: functional
Rattus norvegicus [7] = assay: Toxicity in fasted hyperglycemic Wistar rat assessed as LDH level at 10 mg/kg, po by spectrophotometry based LDH release assay (reference value: 75.63 +/- 7.08 IU/L); type: organism-based; parameters: dose 10 mg/kg, route oral; settings: in vivo
Rattus norvegicus [8] = assay: Insulin secretagogue activity in fasted hyperglycemic Wistar rat assessed as insulin level at 10 mg/kg, po measured 60 mins post dose by ELISA method (reference value: 0.59 +/- 0.004 ng/mL); type: functional
Rattus norvegicus [9] = assay: Insulin secretagogue activity in fasted hyperglycemic Wistar rat assessed as insulinogenic index ratio at 10 mg/kg, po by ELISA method (reference value: 0.66 ng/mg); type: functional
Summary of the method: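 Serum insulin (ELISA) and glucose (glucose oxidase) were sampled from 0 to 60 min after oral glucose 4 g/kg plus compound 10 mg/kg gavage in fasted rats. Incremental areas under the curves were computed. Insulinogenic index = AUC insulin / AUC glucose over 0–60 min.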

Rattus norvegicus [10] = assay: Insulin secretagogue activity in fasted hyperglycemic Wistar rat assessed as insulin level at 10 mg/kg, po measured 15 mins post dose by ELISA method (reference value: 2.84 +/- 0.002 ng/mL); type: functional
Rattus norvegicus [11] = assay: Insulin secretagogue activity in fasted hyperglycemic Wistar rat assessed as insulin level at 10 mg/kg, po measured 30 mins post dose by ELISA method (reference value: 0.75 +/- 0.007 ng/mL); type: functional
[12] = target: ATP-binding cassette sub-family C member 8 (Homo sapiens, UniProt Q09428); assay: Binding affinity to SUR1 (unknown origin)
Sequence of ATP-binding cassette sub-family C member 8 (Q09428 whole entry): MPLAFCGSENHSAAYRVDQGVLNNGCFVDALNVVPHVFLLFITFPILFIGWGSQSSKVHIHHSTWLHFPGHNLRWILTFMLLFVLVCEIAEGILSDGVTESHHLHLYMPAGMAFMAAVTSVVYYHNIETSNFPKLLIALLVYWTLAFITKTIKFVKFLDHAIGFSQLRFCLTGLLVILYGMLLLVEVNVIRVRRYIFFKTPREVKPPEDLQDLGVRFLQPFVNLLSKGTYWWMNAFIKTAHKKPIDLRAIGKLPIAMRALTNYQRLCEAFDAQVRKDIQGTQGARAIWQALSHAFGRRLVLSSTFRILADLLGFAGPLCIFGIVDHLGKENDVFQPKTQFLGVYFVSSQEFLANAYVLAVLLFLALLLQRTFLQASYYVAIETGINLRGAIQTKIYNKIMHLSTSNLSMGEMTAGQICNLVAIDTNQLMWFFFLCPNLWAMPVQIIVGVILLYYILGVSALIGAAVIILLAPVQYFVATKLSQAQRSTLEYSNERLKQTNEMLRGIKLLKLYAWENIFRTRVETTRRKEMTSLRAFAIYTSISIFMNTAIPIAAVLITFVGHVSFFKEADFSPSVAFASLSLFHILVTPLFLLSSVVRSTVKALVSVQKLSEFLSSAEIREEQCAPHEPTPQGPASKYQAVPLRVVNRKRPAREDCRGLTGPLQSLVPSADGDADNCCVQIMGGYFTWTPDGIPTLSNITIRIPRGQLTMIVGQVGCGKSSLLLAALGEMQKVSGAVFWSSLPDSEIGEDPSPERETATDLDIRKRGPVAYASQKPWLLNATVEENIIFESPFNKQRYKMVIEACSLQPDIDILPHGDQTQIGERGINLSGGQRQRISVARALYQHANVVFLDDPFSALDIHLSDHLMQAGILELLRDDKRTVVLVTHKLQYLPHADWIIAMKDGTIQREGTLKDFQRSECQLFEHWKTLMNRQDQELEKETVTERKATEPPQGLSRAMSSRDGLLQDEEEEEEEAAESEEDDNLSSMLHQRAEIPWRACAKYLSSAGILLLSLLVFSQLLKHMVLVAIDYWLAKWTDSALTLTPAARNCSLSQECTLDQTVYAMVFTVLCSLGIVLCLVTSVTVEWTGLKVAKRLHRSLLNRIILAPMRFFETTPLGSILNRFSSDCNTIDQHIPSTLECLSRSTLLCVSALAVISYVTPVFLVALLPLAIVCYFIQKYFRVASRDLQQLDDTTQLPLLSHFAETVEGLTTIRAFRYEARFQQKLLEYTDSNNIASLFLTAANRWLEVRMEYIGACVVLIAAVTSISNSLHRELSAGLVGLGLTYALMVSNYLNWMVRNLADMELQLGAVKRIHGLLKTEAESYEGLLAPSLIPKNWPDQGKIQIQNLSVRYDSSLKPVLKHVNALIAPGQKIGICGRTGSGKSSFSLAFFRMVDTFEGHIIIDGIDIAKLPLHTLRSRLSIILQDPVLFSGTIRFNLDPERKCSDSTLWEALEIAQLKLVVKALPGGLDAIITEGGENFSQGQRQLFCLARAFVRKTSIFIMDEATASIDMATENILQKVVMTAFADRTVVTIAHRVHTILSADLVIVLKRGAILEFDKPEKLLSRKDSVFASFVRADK

Soleus muscle [13] = assay: Stimulation of glucose uptake in Wistar rat soleus muscle assessed as glucose level per mg of protein at 100 uM by liquid scintillation counting based [14C]-2-deoxy-D-glucose uptake assay (reference value: 0.16 +/- 0.03 nmol glucose/mg protein); type: functional
Soleus muscle [14] = assay: Stimulation of glucose uptake in Wistar rat soleus muscle at 10 uM in presence of 350 uM cycloheximide by liquid scintillation counting based [14C]-2-deoxy-D-glucose uptake assay; type: functional, tissue-based
Summary of the method: (§2)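 Rat soleus in Krebs-Ringer bicarbonate (37 °C, O2/CO2 95:5, pH 7.4). Inhibitor or modulator (wortmannin 100 nM, H89, PMA 100 nM or cycloheximide) was present through a 30 min preincubation and a 60 min incubation, with or without compound. 14C-2-deoxy-D-glucose was added during incubation only. Uptake by scintillation counting normalised to Lowry protein; n=4 of 3 independent experiments.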

Soleus muscle [15] = assay: Increase in GLUT4 expression in Wistar rat soleus muscle membranes at 10 uM after 60 mins by immunofluorescence analysis; type: functional, cell membranes
Summary of the method: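 Soleus was taken after 60 min in vitro incubation, or 180 min after oral gavage at 10 mg/kg. Tissue was fixed in 4% paraformaldehyde, paraffin-embedded and cut at 5 µm, with citrate antigen retrieval. Sections were stained with mouse anti-GLUT4 (1:500, overnight) then Cy3 anti-mouse, with DAPI counterstain. GLUT4 distribution was assessed qualitatively.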

Soleus muscle [16] = assay: Increase in GLUT4 expression in Wistar rat soleus muscle at 20 uM after 60 mins in presence of 350 uM cycloheximide by polyacrylamide gel electrophoresis and immunoblotting analysis; type: functional, tissue-based
Soleus muscle [17] = assay: Stimulation of glucose uptake in Wistar rat soleus muscle at 10 uM in presence of 100 nM PI-3K inhibitor wortmannin by liquid scintillation counting based [14C]-2-deoxy-D-glucose uptake assay; type: functional, tissue-based; summary of the method: as §2
[18] = Effect on glucose uptake in Wistar rat soleus muscle assessed per mg of protein at 10 uM by liquid scintillation counting based [14C]-2-deoxy-D-glucose uptake assay (reference value: 0.16 +/- 0.03 nmol glucose/mg protein); type: functional
Soleus muscle [19] = assay: Stimulation of glucose uptake in Wistar rat soleus muscle at 10 uM in presence of 100 nM PMA by liquid scintillation counting based [14C]-2-deoxy-D-glucose uptake assay; type: functional, tissue-based; summary of the method: as §2
Soleus muscle [20] = assay: Stimulation of protein synthesis in Wistar rat soleus muscle at 10 uM by liquid scintillation counting based 1-[U-14C]leucine incorporation assay; type: functional, tissue-based
Summary of the method: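 Soleus muscles from fasted rats were preincubated 30 min in Krebs-Ringer bicarbonate (O2/CO2 95:5, pH 7.4), then incubated 60 min with compound and L-[U-14C]leucine. The reaction was stopped with cold TCA (7% final). Incorporation was expressed as cpm/mg protein (Lowry); n=4 of 3 independent experiments.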

Rattus norvegicus [21] = assay: Increase in GLUT4 expression in soleus muscle membranes of Wistar rat at 10 mg/kg, po after 180 mins by immunofluorescence analysis; settings: Membrane
[22] = Effect on glucose uptake in Wistar rat soleus muscle assessed per mg of protein at 1 uM by liquid scintillation counting based [14C]-2-deoxy-D-glucose uptake assay (reference value: 0.16 +/- 0.03 nmol glucose/mg protein); type: functional
Soleus muscle [23] = assay: Increase in GLUT4 expression in Wistar rat soleus muscle at 20 uM after 60 mins by polyacrylamide gel electrophoresis and immunoblotting analysis; type: functional, tissue-based
Soleus muscle [24] = assay: Stimulation of glucose uptake in Wistar rat soleus muscle at 10 uM in presence of 10 uM PKA inhibitor H89 by liquid scintillation counting based [14C]-2-deoxy-D-glucose uptake assay; type: functional, tissue-based; summary of the method: as §2

| SMILES | Activity (Rattus norvegicus [1]) | Activity (Rattus norvegicus [2]) | Activity (Rattus norvegicus [3]) | Activity (Rattus norvegicus [4]) | Activity (Rattus norvegicus [5]) | Activity (Rattus norvegicus [6]) | Activity (Rattus norvegicus [7]) | Activity (Rattus norvegicus [8]) | Ratio (Rattus norvegicus [9]) | Activity (Rattus norvegicus [10]) | Activity (Rattus norvegicus [11]) | other results |
| --- | --- | --- | --- | --- | --- | --- | --- | --- | --- | --- | --- | --- |
| COc1ccc(S(=O)(=O)NCCc2ccc(S(=O)(=O)NC(=O)Nc3cccc4ccccc34)cc2)cc1 | 156.4 mg/dL | 155.68 mg/dL | 157.9 mg/dL | 143.6 mg/dL | – | – | – | – | – | – | – | – |
| Cc1ccc(S(=O)(=O)NCCc2ccc(S(=O)(=O)NC(=S)Nc3ccccc3)cc2)cc1 | 157.14 mg/dL | 151.25 mg/dL | 173.51 mg/dL | 152.6 mg/dL | – | – | – | – | – | – | – | – |
| COc1ccc(Cl)cc1C(=O)NCCc1ccc(S(=O)(=O)NC(=O)NC2CCCCC2)cc1 [GLYBURIDE] | 135.24 mg/dL | 140.49 mg/dL | 128.34 mg/dL | 124.28 mg/dL | 8.71 mg | 17.46 mg | 41.08 IU/L | 2.46 ng/mL | 1.98 ng/mg | 3.83 ng/mL | 2.66 ng/mL | – |
| CC(C)c1cc(C(C)C)c(S(=O)(=O)NCCc2ccc(S(=O)(=O)NC(=S)Nc3ccccc3)cc2)c(C(C)C)c1 | 168.72 mg/dL | 149.51 mg/dL | 152.76 mg/dL | 142.08 mg/dL | – | – | – | – | – | – | – | – |
| COc1cc(NC(=O)CO[C@H]2O[C@H](CO)[C@@H](O)[C@H](O)[C@H]2O)c(Cl)cc1C(=O)NCCc1ccc(S(=O)(=O)NC(=O)NC2CCCCC2)cc1 | – | – | – | – | – | – | – | – | – | – | – | pKd [12]: 8.68 |
| COc1cc(NC(C)=O)c(Cl)cc1C(=O)NCCc1ccc(S(=O)(=O)NC(=O)NC2CCCCC2)cc1 | – | – | – | – | – | – | – | – | – | – | – | pKd [12]: 9.42 |
| O=S(=O)(NCCc1ccc(S(=O)(=O)NC(=S)Nc2ccccc2)cc1)c1ccccc1 | 151.62 mg/dL | 146.02 mg/dL | 158.27 mg/dL | 134.44 mg/dL | 10.66 mg | 6.93 mg | 68.09 IU/L | 0.78 ng/mL | 0.31 ng/mg | 0.39 ng/mL | 0.35 ng/mL | – |
| O=S(=O)(NC(=S)Nc1ccccc1)c1ccc(CCNS(=O)(=O)c2cccc3cccnc23)cc1 | 160.22 mg/dL | 147.97 mg/dL | 140.08 mg/dL | 139.63 mg/dL | 11.33 mg | 9.93 mg | 71.3 IU/L | 0.6 ng/mL | 0.84 ng/mg | 2.26 ng/mL | 1.36 ng/mL | – |
| COc1ccc(S(=O)(=O)NCCc2ccc(S(=O)(=O)NC(=S)Nc3ccccc3)cc2)cc1 | 144.75 mg/dL | 150.98 mg/dL | 154.79 mg/dL | 124.7 mg/dL | 104.25 mg | 7.24 mg | 108.01 IU/L | 0.53 ng/mL | 0.77 ng/mg | 2.75 ng/mL | 0.7 ng/mL | – |
| COc1ccc(S(=O)(=O)NCCc2ccc(S(=O)(=O)NC(=S)Nc3ccc(Cl)cc3)cc2)cc1 | 158.69 mg/dL | 141.45 mg/dL | 151.74 mg/dL | 139.54 mg/dL | 69.35 mg | 28.51 mg | 73.92 IU/L | 0.52 ng/mL | 0.72 ng/mg | 2.69 ng/mL | 0.71 ng/mL | – |
| CC1(C)C2CCC1(CS(=O)(=O)NCCc1ccc(S(=O)(=O)NC(=S)Nc3ccccc3)cc1)C(=O)C2 (stereo not given) | 160.61 mg/dL | 151.58 mg/dL | 149.03 mg/dL | 149.35 mg/dL | – | – | – | – | – | – | – | – |
| O=S(=O)(NCCc1ccc(S(=O)(=O)NC(=S)Nc2ccccc2)cc1)c1ccc(F)cc1 | 165.7 mg/dL | 148.8 mg/dL | 165.3 mg/dL | 146.4 mg/dL | – | – | – | – | – | – | – | – |
| O=S(=O)(NC(=S)Nc1ccccc1)c1ccc(CCNS(=O)(=O)c2cccs2)cc1 | 141.6 mg/dL | 150.23 mg/dL | 140.96 mg/dL | 139.26 mg/dL | 7.68 mg | 20.69 mg | 72.19 IU/L | 1.46 ng/mL | 1.06 ng/mg | 3.01 ng/mL | 1.19 ng/mL | Activity (Soleus muscle [13]): 0.32 nmol; Activity (Soleus muscle [14]): inactive; Activity (Soleus muscle [15]): Active; Activity (Soleus muscle [16]): inactive; Activity (Soleus muscle [17]): inactive; Activity [18]: 0.3 nmol; Activity (Soleus muscle [19]): inactive; Activity (Soleus muscle [20]): Active; Activity (Rattus norvegicus [21]): Active; Activity [22]: 0.35 nmol; Activity (Soleus muscle [23]): Active; Activity (Soleus muscle [24]): inactive |

From ChEMBL document CHEMBL3352301, “Novel sulfonyl(thio)urea derivatives act efficiently both as insulin secretagogues and as insulinomimetic compounds” (Eur J Med Chem, 2014)
